Here are results for nine compounds from PMC6300088 (Pharmaceutical Biology, 2018).

Values after ≈ are worked out from the molar mass of the structure shown. Where two headings read alike, the source gives them in different places.

The test system of series [1] is L5178Y mouse T-cell lymphoma cells: parent, PAR cells. Briefly: Cytotoxic effect. The class given is cell-based. As to conditions: 24 h; for IC50: Mus musculus, L5178Y, read-out: CA on PAR cells (IC50).
The test system of series [2] is L5178Y human ABCB1-transfected subline (MDR). Description: Cytotoxic effect. The class given is cell-based, mouse. The conditions noted are these: 24 h; for IC50: L5178Y, read-out: CA on MDR cells (IC50); for CA on MDR cells (IC50): cytotoxic activity, MTT, mean ± SD, n = 3.
The subject of series [3] is ABCB1 (P-glycoprotein). The class given is cell-based, human. As to conditions: for FL-1 (mean fluorescence intensity of the cells): MDR cells, rhodamine 123; for FAR (fluorescence activity ratio): rhodamine 123 retention.
In series [4] the test system is L5178Y mouse T-cell lymphoma cells: parent, PAR cells. Description: Antiproliferative effect. The class given is cell-based. The conditions noted are these: 72 h, read-out: AA on PAR cells (IC50).
Series [5] has as its system L5178Y human ABCB1-transfected subline (MDR). Description: Antiproliferative effect. It counts as cell-based, mouse. As to conditions: 72 h, read-out: AA on MDR cells (IC50).
Series [6] relates to NIH/3T3 mouse embryonic fibroblast cell line. Description: Cytotoxic effect. It counts as cell-based. As to conditions: cytotoxic activity on normal murine fibroblasts, 24 h, MTT, mean ± SD, n = 3.
The test system of series [7] is HL-60/MX2 (MDR). The conditions noted are these: read-out: IC50 against HL-60/MX2; ref Kubrak et al. [2017]; cited from earlier work.
Series [8] deals with CEM/C1 (lymphoblastic leukaemia). The conditions noted are these: read-out: IC50 against CEM/C1; ref Kubrak et al. [2017]; cited from earlier work.
Series [9] deals with multidrug resistant mouse T-lymphoma cells overexpressing the ABCB1 transporter. Briefly: Checkerboard combination assay with doxorubicin. It counts as cell-based. As to conditions: MDR cells. In short, it runs like this: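 L5178Y mouse T-lymphoma cells transfected with human ABCB1 (MDR), 6 × 10^3 per well in McCoy's 5A. Checkerboard layout with doxorubicin diluted horizontally (final concentration stated as 17.242 μM) and test compound diluted vertically. Incubated 72 h at 37 °C in 5% CO2. MTT added (5 mg/mL stock) for 4 h at 37 °C, then 10% SDS in 0.01 M HCl overnight at 37 °C.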

In series [10] the test system is HCT-15 (colon cancer) cells. The conditions noted are these: HCT-15 cells; ref Kim et al. [2007]; cited from earlier work.
For series [11], the system named is MCF7MX (BCRP overexpressing human epithelial breast cancer cell line). As to conditions: read-out: IC50 against MCF7MX; ref Mirzaei et al. [2017]; cited from earlier work.

Turning to `CC(C)(O)[C@H](O)COc1c2occc2cc2ccc(=O)oc12` [Heraclenol (9), heraclenol], the IC50 was over 100 µM in [1], over 100 µM in [2], 52.3 ± 2.12 µM in series [4] and 46.6 ± 0.47 µM in series [5]. The “CA on PAR cells (IC50)” value in [1] (cytotoxic activity, MTT, mean ± SD, n = 3) is reported as “no toxic effects”. In addition, the “CA on MDR cells (IC50)” value in [2] is “no toxic effects”. The “FL-1 (mean fluorescence intensity of the cells)” value in series [3] (2 µM) stood at 0.995. For the same compound, the “FAR (fluorescence activity ratio)” value in [3] (2 µM) turned out to be 1.37; in series [3] (20 µM), 1.30.
On to `CC(C)=CCOc1c2occc2cc2ccc(=O)oc12` [Imperatorin (6), imperatorin], for which the “CA on NIH/3T3 cells (IC50)” value in [6] is listed as “no toxic activity”. Also, the IC50 in [1] was 52.6 ± 4.19 µM; in [2], over 100 µM; in [4], 36.1 ± 0.91 µM; in series [5] it was 42.2 ± 0.88 µM. In addition, the “CA on MDR cells (IC50)” value in series [2] is “without any toxicity”. For the same compound, the “FL-1 (mean fluorescence intensity of the cells)” value in series [3] (2 µM) is recorded as 0.727; in series [3] (20 µM), 0.783. Besides, the results for the “FAR (fluorescence activity ratio)” value in series [3] (2 µM) and in series [3] (20 µM) were 0.62 and 0.66, respectively.
As to `COc1cc2c(cc1OC)CN(CCc1ccc(NC(=O)c3cc(OC)c(OC)cc3NC(=O)c3cnc4ccccc4c3)cc1)CC2` [Tariquidar, tariquidar, reference compound], in [3] (0.02 µM), the “FL-1 (mean fluorescence intensity of the cells)” value turned out to be 119 and the “FAR (fluorescence activity ratio)” value amounted to 100.68. Further, the “FAR (fluorescence activity ratio)” value in [3] (0.02 µM, listed as tariquidar) is recorded as 100.
For `COc1c2ccoc2c(OC)c2oc(=O)ccc12` [isopimpinellin], the IC50 in series [7] was 26 ± 5.7 µM.
`COc1c2ccoc2c(OCC=C(C)C)c2oc(=O)ccc12` [phellopterin]: in series [8], the IC50 was 8 ± 4 µM.
As for `CC1(C)O[C@@H]1COc1c2occc2cc2ccc(=O)oc12` [Heraclenin (8), heraclenin], the Interaction result was “Slight synergism” in series [9] (listed as Heraclenin) and “slight synergistic effect” in series [9] (listed as heraclenin (8)). The IC50 in [1] was 65.8 ± 1 µM; in series [2] it was 83.9 ± 1.68 µM; in series [4] it was 32.7 ± 2.4 µM; in series [5], 46.5 ± 1.22 µM. Moreover, the “FL-1 (mean fluorescence intensity of the cells)” value is listed as 0.942 in series [3] (2 µM) and 0.57 in series [3] (20 µM). Further, the figures for the “FAR (fluorescence activity ratio)” value in series [3] (2 µM) and in series [3] (20 µM) were 1.29 and 0.78, respectively.
For `COc1cccc2c1C(=O)c1c(O)c3c(c(O)c1C2=O)C[C@@](O)(C(=O)CO)C[C@@H]3O[C@H]1C[C@H](N)[C@H](O)[C@H](C)O1` [Doxorubicin, doxorubicin, reference compound], the IC50 in series [1] was found to be 0.377 ± 0.02 µM; in series [2], 7.15 ± 0.358 µM; in series [4], 0.054 ± 0.005 µM; in [5], 0.468 ± 0.065 µM.
Regarding `CC1(C)O[C@H]1COc1c2ccoc2cc2oc(=O)ccc12` [Oxypeucedanin (3), oxypeucedanin], the figures for the Interaction entry in series [9] (listed as Oxypeucedanin) and in series [9] (listed as oxypeucedanin (3)) were “Slight synergism” and “slight synergistic effect”, respectively. Moreover, the IC50 in series [1] turned out to be 40.3 ± 0.63 µM; in [2], 66.7 µM; in series [4] it was 26 ± 1.27 µM; in [5], 28.9 ± 0.73 µM. The “FL-1 (mean fluorescence intensity of the cells)” value in series [3] (2 µM) was 0.9; in series [3] (20 µM) it was 2.62. In addition, the “FAR (fluorescence activity ratio)” value is given as 0.76 in series [3] (2 µM); 2.22 in series [3] (20 µM); “moderate ABCB1 inhibiting effect” in [3] (20 µM, listed as oxypeucedanin (3)). Moreover, the “ED50, cell proliferation” value in series [10] was 3.4 ± 0.3 µg/mL (≈ 11.9 µM).
For `COc1c2occc2cc2ccc(=O)oc12` [8-Methoxypsoralen], in series [11], the IC50 is 0.0011 ± 0.00091 µM.
